V-ATPase pHluor = regulators of yeast V-ATPase proton pumping, primary screen, pHLuorin cytosolic pH fluorescence | AID 504577, 2011 | response, % at 10 µM | 350,000 compounds, 0.37% hits | S. cerevisiae; in the data active = response mostly above about 7.3%, no sharp cut-off; inactive = mostly below about 5.4%; note: actives read high
GAA850 FXN act = FXN promoter activators, primary screen, cell-based, luciferase luminescence, HEK293 lucGAA850. AID 540364, 2011. 360,000 compounds, 0.56% hits. HEK293 lucGAA850 FXN promoter luciferase reporter, 24 h; percent of 10 µM SAHA response. activation, % at 6 µM;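 active = activation above the average of all compounds screened plus 3 SD, cutoff fixed separately per campaign, cut at about 7.5% in these data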
NR2E3 ag-1 = inhibitors of NR2E3-RetCOR corepressor binding, primary screen, NR2E3 agonist project, biochemical, TR-FRET, GST-NR2E3, biotin-RetCOR | 1536-well | inhibition of corepressor binding, % at 4.78 µM | 320,000 compounds, 0.12% hits | AID 2300, 2010;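 active = percent inhibition above the cutoff of mean plus 3 SD of all tested compounds, set per screening campaign, cut at about 20% in these data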
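Format: 1536-well format; test system: GST-NR2E3 and biotin-RetCOR proteins; read-out basis: percent inhibition of TR-FRET ratio; timing: 5 h incubation at 4 °C; detection: time-resolved FRET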
NR2E3 ag-2 = NR2E3 agonists in two-hybrid cells, primary screen, cell-based, luminescence, CHO-S, Gal4-NCOR/VP16-NR2E3; Photoreceptor-specific nuclear receptor (Homo sapiens), Q9Y5X4; luciferase; inhibition of corepressor binding, % at 3.98 µM; 360,000 compounds, 0.35% hits;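 active = inhibition above the mean of all tested compounds plus 3 SD, cut at about 70% in these data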;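 note: higher means lower luciferase signal from less NR2E3 corepressor binding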
Env fusion inh = inhibitors of HIV-1 Env-driven cell-cell fusion, primary screen, HeLa-JRFL effector, CEM21 target cells, luciferase. inhibition, % at 12.3 µM. 360,000 compounds, 1.1% hits. AID 651610, 2012;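 active = mean replicate inhibition score of at least 50 and every replicate individually at or above 50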
GalR3 antagonist = GalR3 antagonists in HEK293 cells, primary screen, cell-based, fluorescence readout; HEK293 GalR3-CNG cAMP membrane potential fluorescence; galR3 body fused to GalR1 C-terminus; inhibition, % at 3 µM; 360,000 compounds, 0.44% hits; AID 651719, 2012;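 active = inhibition above the screen-wide average plus 3 SD, cut at about 13% in these data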;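 note: forskolin and galanin both at EC90 stimulate the cells; cAMP rise reported by CNG channel membrane potential dye signal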
NR2E3 agonist cf = NR2E3 agonists, confirmation, biochemical, TR-FRET; shares compounds with NR2E3 ag-1; cell-free NR2E3 corepressor release, 5 h; activation (reported as inhibition), % at 3.98 µM; 360 compounds, 39% hits; AID 2379, 2010; in the data active = activation above about 20%
PPARg-NCOR2 ctr = agonists of PPARg-NCOR2 corepressor interaction, counter-screen for NR2E3 agonist project, biochemical, TR-FRET; shares compounds with NR2E3 ag-1; TR-FRET PPARg-NCOR2 coregulator interaction; inhibition, % at 3.98 µM; 360 compounds, 45% hits; AID 504787, 2011; in the data active = inhibition above about 20%
Numbers stand for hits. Only some compounds are listed: those with a hit (about 2.2% of all), similar ones and a draw of the others.

For Cc1ccc(S(=O)(=O)C(NC(=O)c2ccccc2)=C(Cl)Cl)cc1 the results were V-ATPase pHluor inactive, GAA850 FXN act inactive, NR2E3 ag-1 inactive, NR2E3 ag-2 inactive, Env fusion inh inactive and GalR3 antagonist inactive.
O=C(C1=C(O)C(=O)N(CC2CCCO2)C1c1ccc(Cl)cc1Cl)c1ccco1 (stereo not drawn) was read as V-ATPase pHluor inactive, GAA850 FXN act inactive, NR2E3 ag-1 29.6, NR2E3 ag-2 inactive, Env fusion inh inactive, GalR3 antagonist inactive, NR2E3 agonist cf 24.0 and PPARg-NCOR2 ctr 25.2.
Screening CC1Cc2cc(/C(O)=C3/C(=O)C(=O)N(Cc4ccco4)C3c3cccs3)ccc2O1 (stereo not drawn) returned V-ATPase pHluor inactive, GAA850 FXN act inactive, NR2E3 ag-1 22.3, NR2E3 ag-2 inactive, GalR3 antagonist inactive, NR2E3 agonist cf inactive and PPARg-NCOR2 ctr inactive.
COc1ccc(NC(=O)N(C)C[C@@H]2Oc3c(NS(=O)(=O)c4ccccc4)cccc3C(=O)N([C@H](C)CO)C[C@H]2C)cc1 was read as Env fusion inh inactive.
Screening Cc1c(Br)c(=O)oc2c(C)c(O)ccc12 returned V-ATPase pHluor inactive, GAA850 FXN act inactive, NR2E3 ag-1 21.4, NR2E3 ag-2 inactive, Env fusion inh inactive, GalR3 antagonist inactive, NR2E3 agonist cf inactive and PPARg-NCOR2 ctr inactive.
Cc1cccc(C(=O)Nc2oc(-c3ccccc3)cc2C#N)c1 was read as V-ATPase pHluor inactive, GAA850 FXN act inactive, NR2E3 ag-1 inactive, NR2E3 ag-2 inactive and GalR3 antagonist inactive.
For COc1cccc2cc(C(=O)C3=C(O)C(=O)N(Cc4ccco4)C3c3cccnc3)oc12 (stereo not drawn) the results were V-ATPase pHluor inactive, GAA850 FXN act inactive, NR2E3 ag-1 28.1, NR2E3 ag-2 inactive, NR2E3 agonist cf 19.7 and PPARg-NCOR2 ctr 23.8.
CC(=O)NC(CCS(C)(=O)=O)C(=O)Nc1ccc(Cl)c(Cl)c1 (stereo not drawn) was read as V-ATPase pHluor inactive, GAA850 FXN act inactive, NR2E3 ag-1 19.8, NR2E3 ag-2 inactive, Env fusion inh inactive, NR2E3 agonist cf inactive and PPARg-NCOR2 ctr inactive.
Cn1nc(C(F)(F)F)c(/C=N/OC(=O)c2ccccc2)c1Sc1ccc(Cl)cc1 was read as V-ATPase pHluor inactive, GAA850 FXN act inactive, NR2E3 ag-1 inactive, NR2E3 ag-2 inactive and GalR3 antagonist inactive.
Screening C[C@@H]1CCCCO[C@H](CN(C)C(=O)Nc2ccc(F)cc2)[C@@H](C)CN([C@H](C)CO)C(=O)c2cc(NC(=O)CCC(F)(F)F)ccc2O1 returned Env fusion inh inactive.
For CC(C)(C)C(=O)COc1ccccc1[N+](=O)[O-] the results were V-ATPase pHluor inactive, GAA850 FXN act inactive, NR2E3 ag-1 inactive, NR2E3 ag-2 inactive, Env fusion inh inactive and GalR3 antagonist inactive.
CCCCOc1ccc(-c2c(C(=O)Nc3ccccc3)c(C)[nH]c(=S)c2C#N)cc1 was read as V-ATPase pHluor inactive, GAA850 FXN act inactive, NR2E3 ag-1 94, NR2E3 ag-2 inactive, Env fusion inh inactive, GalR3 antagonist inactive, NR2E3 agonist cf 84 and PPARg-NCOR2 ctr 71.
FC(F)(F)c1ccc(-c2nc3ccccc3s2)cc1 was read as NR2E3 ag-2 inactive, Env fusion inh inactive and GalR3 antagonist inactive.
`CC(=O)NC(CSc1cc(C)nc2ccc(Br)cc12)C(=O)O` (stereo not drawn) gave V-ATPase pHluor inactive, GAA850 FXN act inactive, NR2E3 ag-1 25.0, NR2E3 ag-2 inactive, Env fusion inh inactive, GalR3 antagonist inactive, NR2E3 agonist cf inactive and PPARg-NCOR2 ctr 67.0.
`S=c1[nH]c2ccccc2n2cccc12` gave V-ATPase pHluor inactive, GAA850 FXN act inactive, NR2E3 ag-1 29.3, NR2E3 ag-2 inactive, Env fusion inh inactive, GalR3 antagonist inactive, NR2E3 agonist cf inactive and PPARg-NCOR2 ctr inactive.
Screening O=C(C1=C(O)C(=O)N(CCCn2ccnc2)C1c1cccc(Br)c1)c1ccco1 (stereo not drawn) returned V-ATPase pHluor inactive, GAA850 FXN act inactive, NR2E3 ag-1 34, NR2E3 ag-2 inactive, Env fusion inh inactive, GalR3 antagonist inactive, NR2E3 agonist cf inactive and PPARg-NCOR2 ctr inactive.
`CNC[C@@H]1OCCCC[C@H](C)Oc2ccc(NS(=O)(=O)c3c(C)noc3C)cc2C(=O)N([C@@H](C)CO)C[C@@H]1C` gave Env fusion inh inactive.
Screening O=C(C1=C(O)C(=O)N(CCCn2ccnc2)C1c1ccccc1)c1ccco1 (stereo not drawn) returned V-ATPase pHluor inactive, GAA850 FXN act inactive, NR2E3 ag-1 32, NR2E3 ag-2 inactive, NR2E3 agonist cf inactive and PPARg-NCOR2 ctr inactive.
CCCOc1cccc(C2C(C(=O)c3cc4ccccc4o3)=C(O)C(=O)N2c2cc(C)on2)c1 (stereo not drawn) was read as V-ATPase pHluor inactive, GAA850 FXN act inactive, NR2E3 ag-1 24.3, NR2E3 ag-2 inactive, Env fusion inh inactive, GalR3 antagonist inactive, NR2E3 agonist cf 33.6 and PPARg-NCOR2 ctr 36.3.
COc1ccc(C(CNC(=O)COc2cccc(C(F)(F)F)c2)N2CCCC2)cc1 (stereo not drawn) was read as V-ATPase pHluor inactive, GAA850 FXN act inactive, NR2E3 ag-1 32, NR2E3 ag-2 inactive, GalR3 antagonist inactive, NR2E3 agonist cf inactive and PPARg-NCOR2 ctr inactive.
For CCOc1ccccc1NC(=O)CSc1nc(N)c(C#N)cc1C#N the results were V-ATPase pHluor inactive, GAA850 FXN act inactive, NR2E3 ag-1 43, NR2E3 ag-2 inactive, GalR3 antagonist inactive, NR2E3 agonist cf 33 and PPARg-NCOR2 ctr 54.
For CCOc1ccc(S(=O)(=O)Nc2ccc(C(=O)N3CCCC3)cc2)cc1 the results were V-ATPase pHluor inactive, GAA850 FXN act inactive, NR2E3 ag-1 inactive, NR2E3 ag-2 inactive, Env fusion inh inactive and GalR3 antagonist inactive.
C[C@@H]1CN([C@@H](C)CO)C(=O)c2cc(NS(=O)(=O)c3ccc(F)cc3)ccc2O[C@@H](C)CCCCO[C@@H]1CN(C)Cc1ccncc1 was read as Env fusion inh inactive.
Cc1cc(Br)c2nc3c(c(C(=O)O)c2c1)CCCCC3 was read as V-ATPase pHluor inactive, GAA850 FXN act inactive, NR2E3 ag-1 48, NR2E3 ag-2 inactive, GalR3 antagonist inactive, NR2E3 agonist cf 60 and PPARg-NCOR2 ctr 60.

High-throughput results as filed in PubChem.
